ChEMBL document CHEMBL1154281 (J Med Chem, 2009)
pKi: −log10 of the molar value. The source made the active and inactive calls. No cut-off for these calls is given here. Numbered stars: 1 amine (or outer) side, 2 acyl side, 3 side chain; on linkers, the order of the positions; unused ones are H or OH. Square brackets hold non-standard residues; d marks the D form. Peptide text beside a SMILES is read from it. X1 = O=C([C@@H]1Cc2nc[nH]c2CN1[*:1])[*:2]; Tic = O=C(O)[C@@H]1Cc2ccccc2CN1

Assays:
[1] = biological target: T1, Type-1 angiotensin II receptor (Homo sapiens) (UniProt P30556); assay: Displacement of [3H]valsartan from human recombinant AT1 receptor expressed in CHO cells at 10 uM after 40 mins by liquid scintillation counting; format: cell-based
T1 sequence (whole entry): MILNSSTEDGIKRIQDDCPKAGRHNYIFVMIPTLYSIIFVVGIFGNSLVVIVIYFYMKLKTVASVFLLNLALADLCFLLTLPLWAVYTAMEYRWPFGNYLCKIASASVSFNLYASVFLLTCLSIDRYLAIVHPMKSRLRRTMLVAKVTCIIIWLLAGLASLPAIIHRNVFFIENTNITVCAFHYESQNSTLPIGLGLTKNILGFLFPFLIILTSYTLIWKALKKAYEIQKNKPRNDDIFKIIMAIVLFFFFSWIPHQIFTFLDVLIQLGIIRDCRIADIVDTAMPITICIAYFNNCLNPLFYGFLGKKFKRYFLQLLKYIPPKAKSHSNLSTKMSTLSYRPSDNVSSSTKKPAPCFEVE
Method in brief: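 Intact CHO-AT1 cells, human AT1 receptor stably expressed, prewashed in PBS, then 15 min in DMEM at 37 °C. Test agent at 10^-5 M with [3H]Valsartan (final 1.5 nM) for 40 min at 37 °C. Nonspecific binding with 1 μM Candesartan. Specific binding reported as percent of control, binding in medium only. Cell-bound radioactivity solubilized in 0.2 M NaOH and counted.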

[2] = Metabolic stability in CHOK1 cells harboring endogenous IRAP at 0.1 to 10000 nM pretreated for 40 mins by [3H]angiotensin 4 competition binding assay in absence of chelator EDTA and 1, 10-phenantroline; format: ADME, cell-based, Cricetulus griseus; conditions: chinese hamster, cho-k1, 40 min, 10 µM
Method in brief: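 Membrane homogenates of CHO-K1 cells carrying endogenous IRAP, equivalent to 4×10^5 cells, in 50 mM Tris-HCl pH 7.4 assay buffer. Preincubated 40 min at 37 °C with compound, no chelator added. [3H]Ang IV (final 3 nM) then added for 30 min at 37 °C. Nonspecific binding with 10 μM Ang IV. Filtered on BSA-presoaked GF/B filters and counted. Specific binding given as percent of control.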

[3] = biological target: T2, Type-1 angiotensin II receptor (Homo sapiens, UniProt P30556); assay: Displacement of [3H]valsartan from human recombinant AT1 receptor expressed in CHO cells after 40 mins by liquid scintillation counting; format: cell-based
T2 sequence (P30556 whole entry): T1 sequence (whole entry)
Method in brief: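 CHO cells stably expressing human AT1 receptor, washed twice in PBS at room temperature, then 15 min in DMEM at 37 °C. Competition with [3H]Valsartan (final 1.5 nM) over a full dose range for 40 min at 37 °C. Nonspecific binding defined with 1 μM Candesartan. Cells washed 3× in cold PBS and lysed in 0.2 M NaOH before scintillation counting. IC50 by nonlinear regression, Ki by Cheng–Prusoff.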

Row | Compound | Activity [1] | Stability [2] | pKi [3]
1 | CC[C@H](C)[C@H](NC(=O)[C@H](Cc1ccc(O)cc1)NC(=O)[C@@H](N)C(C)C)C(=O)N1Cc2ccccc2C[C@H]1C(=O)N1CCC[C@H]1C(=O)N[C@@H](Cc1ccccc1)C(=O)O (H-VYI[Tic]PF-OH) | inactive | – | –
2 | CC[C@H](C)[C@H](NC(=O)[C@H](Cc1ccc(O)cc1)NC(=O)[C@@H](CN)C(C)C)C(=O)N[C@H]1Cc2c([nH]c3ccccc23)CN(CC(=O)N[C@@H](Cc2ccccc2)C(=O)O)C1=O | inactive | Stable | –
3 | CC[C@H](C)[C@H](NC(=O)[C@H](Cc1ccc(O)cc1)NC(=O)[C@@H](N)C(C)C)C(=O)N[C@H]1Cc2ccccc2CN(CC(=O)N[C@@H](Cc2ccccc2)C(=O)O)C1=O | inactive | Unstable | –
4 | CC[C@H](C)[C@H](NC(=O)[C@H](Cc1ccc(O)cc1)NC(=O)[C@@H](N)C(C)C)C(=O)N1Cc2[nH]cnc2C[C@H]1C(=O)N1CCC[C@H]1C(=O)N[C@@H](Cc1ccccc1)C(=O)O (H-VYI[X1]PF-OH) | inactive | – | –
5 | CC[C@H](C)[C@H](NC(=O)[C@H](Cc1ccc(O)cc1)NC(=O)[C@@H](CN)C(C)C)C(=O)N[C@H]1Cc2ccccc2CN(CC(=O)N[C@@H](Cc2ccccc2)C(=O)O)C1=O | Active | Stable | 6.85
6 | CC[C@H](C)[C@H](NC(=O)[C@H](Cc1ccc(O)cc1)NC(=O)[C@@H](N)C(C)C)C(=O)N[C@H]1Cc2c([nH]c3ccccc23)CN(CC(=O)N[C@@H](Cc2ccccc2)C(=O)O)C1=O | inactive | Unstable | –
